Assay [1] relates to Neuro-2a mouse neuroblastoma cells. The experiment in a line: Cytotoxicity to Neuro-2a mouse neuroblastoma cells. Type of assay: cell-based.
Assay [2] relates to voltage gated sodium channel (VGSC). The following applies: cited from earlier work.
Assay [3] concerns site 2 of the mammalian VGSC. The following applies: cited from earlier work.
In assay [4] the test system is voltage gated sodium channel (VGSC). The assay is described as follows: Sodium influx / activation of VGSC in neocortical neurons. Type of assay: cell-based. The note with it: mouse neocortical neurons. In short, it runs like this: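 Primary neocortical neurons from embryonic day 16 Swiss-Webster mice were trypsin-dissociated, given 10 μM cytosine arabinoside on day 2, then Neurobasal/B-27 serum-free medium, and used at DIV 8–13. Cells were loaded for 1 h at 37 °C with 10 μM SBFI-AM and 0.02% Pluronic F-127, then washed in Locke's buffer. Ex 340/380 nm, em 505 nm, read every 5 s, with 60 s baseline before test compound addition. EC50 by nonlinear logistic regression.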

Assay [5] relates to H-460 human lung adenocarcinoma cells. The experiment in a line: Cytotoxicity to H-460 human lung adenocarcinoma cells. Type of assay: cell-based.
The test system of assay [6] is spontaneous Ca2+ oscillations in neocortical neurons. The experiment in a line: Suppression of spontaneous Ca2+ oscillations. Type of assay: cell-based, mouse.
In assay [7] the test system is brine shrimp. The experiment in a line: Brine shrimp toxicity assay. Type of assay: in vivo. The following applies: pure compound.

Entries after “also recorded” stand apart in the source; their conditions may differ.

Turning to `CCC[C@@H](C)[C@H](O)[C@H](C)[C@H]1OC(=O)[C@H]([C@@H](C)O)NC(=O)[C@H]([C@@H](C)CC)OC(=O)[C@H](C)[C@H](O)[C@H]([C@@H](C)CC)NC(=O)[C@@]2(C)CSC(=N2)[C@@]2(C)CSC(=N2)c2csc(n2)C[C@H](OC)[C@@H]1C` [Compound 2, hoiamide B], in assay [1], the “Neuro-2a (IC50 μM)” value is given as “Inactive”.

For `CCC[C@@H](C)[C@H](O)[C@H](C)[C@H]1OC(=O)[C@H]([C@@H](C)O)NC(=O)[C@H](C(C)C)OC(=O)[C@H](C)[C@H](O)[C@H]([C@@H](C)CC)NC(=O)[C@@]2(C)CSC(=N2)[C@@]2(C)CSC(=N2)c2csc(n2)C[C@H](OC)[C@@H]1C` [Compound 1, hoiamide A], in assay [2], the “kind of agonism in stimulation of sodium influx in neocortical neurons” value was “partial agonist”. Besides, the “inhibition of binding of [3H]batrachotoxin to site 2 of the mammalian VGSC” value in assay [3] is on record as “inhibits the binding”.

`CCC[C@@H](C)[C@H](O)[C@H](C)[C@@H](O)[C@@H](C)[C@H](Cc1nc(C2=N[C@@](C)(C3=N[C@@](C)(C(=O)N[C@H]([C@@H](O)[C@@H](C)C(=O)OCC)[C@@H](C)CC)CS3)CS2)cs1)OC` [Compound 3, hoiamide C]: the “Neuro-2a (IC50 μM)” value in assay [1] is “Inactive”. Also, the “stimulated sodium influx, EC50” value in assay [4] is given as “no significant effects; also recorded: no significant pharmacological activity”. Further, the “H-460 (IC50 μM)” value in assay [5] is reported as “Inactive”. For the same compound, the “suppressed spontaneous Ca2+ oscillations, EC50” value in assay [6] is recorded as “no significant effects; also recorded: no significant pharmacological activity”. Also, in assay [7], the “LC50 in the brine shrimp toxicity assay” value came out at 1.3 µM.

The values above are taken from PMC3227549 (Journal of natural products, 2010).
